The nature of assay [1]: Concentration of compound required to reduce the viability of mock-infected PBL(peripheral blood lymphocytes) cells. by 50%. The format is functional. The conditions noted are these: Homo sapiens.
Assay [2] in a line: Concentration required to achieve 50% protection of MT-4 cells against the cytopathic effect of HIV-1. Type of assay: functional, cell-based. The conditions noted are these: Homo sapiens, MT4. A digest of the protocol:
(§1)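 MT-4 cells at 1 × 10^6 cells/mL were infected with HIV-1 (HTLV-IIIB) or HIV-2 (LAV-2ROD) at an MOI of 0.02 (virus titrated as CCID50 in MT-4). Cells were plated immediately onto serial compound dilutions from DMSO stocks of 50 mM or higher. After 4 days at 37 °C, viable cells were counted by MTT.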
(In general: Damage to the host cells serves as the signal in cytopathic effect assays.)

Assay [3] in a line: Concentration required inhibit HIV-1 (HTLV-IIIb strain) replication in PBL(peripheral blood lymphocytes) cells. To be noted: Homo sapiens. Type of assay: functional, cell-based. A digest of the protocol:
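Phytohemagglutinin-stimulated PBL at 1 × 10^6 cells/mL were infected with HIV-1 HTLV-IIIB at an MOI of 0.2 and cultured at 37 °C with varied compound concentrations. On day 4 cells were subcultured 1:5 into fresh medium with compound. On day 7, p24 antigen in the supernatant was measured by sandwich ELISA, and EC50 was derived.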

Another assay deals with MT4. In words: Concentration required to reduce the viability of mock-infected MT-4 cells by 50%. Type of assay: functional. The conditions noted are these: Homo sapiens. A digest of the protocol: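 Mock-infected MT-4 cells were run in parallel with the antiviral assay: 1 × 10^6 cells/mL, serial compound dilutions, 4 days at 37 °C.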
A short description of assay [4]: Concentration required inhibit HIV-2 (LAV-2ROD)replication in MT-4 cells. Type of assay: functional, cell-based. To be noted: Homo sapiens, MT4. In short, it runs like this:
as §1

The nature of assay [5]: Concentration of compound required to reduce the viability of mock-infected HIV-2 (LAV-2ROD)/MT-4 cells by 50%. The format is functional. The conditions noted are these: Homo sapiens, MT4. In short, it runs like this:
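Mock-infected MT-4 cells, run in parallel with the HIV-2 LAV-2ROD antiviral assay. Cells at 1 × 10^6 cells/mL were plated into wells holding serial compound dilutions, with DMSO stocks at 50 mM or higher. After 4 days at 37 °C, viable cells were counted by the MTT method.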

The structures appear in SMILES notation.

As a reminder, the CC50 is the concentration at which the toxic effect on the cells reaches its halfway point. What is called EC50 is the concentration giving half of the maximal effect. Turning to `Cc1c(Sc2ccccc2)n(COCCO)c(=O)[nH]c1=O` [HEPT], the CC50 was determined as 640 µM in assay [1], 743 µM in the assay on MT4 and 740 µM in assay [5]. Further, the results for the EC50 in assay [2], in assay [3] and in assay [4] were 7 µM, 7.9 µM and > 250 µM, respectively.
In assay [2], `Cc1c(Sc2cc(Cl)cc(Cl)c2)n(COCCO)c(=O)[nH]c1=O` showed a half-maximal effective concentration (EC50) of 1.3 µM. In the assay on MT4, this molecule showed a cytotoxic concentration (CC50) of 130 µM.
Turning to `COc1ccc(Sc2c(C)c(=O)[nH]c(=O)n2COCCO)cc1`, the EC50 in assay [2] was > 250 µM. In the assay on MT4, the CC50 was > 250 µM.
Take `O=C(Nc1ccccc1)c1c(Sc2ccccc2)n(COCCO)c(=O)[nH]c1=O`: the EC50 in assay [2] is > 18 µM. Also, in the assay on MT4, the midpoint of cytotoxicity, the CC50, lay at 18 µM.
`Cc1c(Sc2cccc(Cl)c2)n(COCCO)c(=O)[nH]c1=O` displayed an EC50 in assay [2] of 13 µM. This molecule also came in with a CC50 with MT4 of 210 µM.
Take `Cc1cc(C)cc(Sc2c(C)c(=O)[nH]c(=S)n2COCCO)c1`: the concentration for a half-maximal effect (EC50) in assay [2] was found to be 0.22 µM. For the same molecule, in the assay with MT4, half-maximal cytotoxicity (CC50) was put at 172 µM.
`Cc1c(Sc2ccc(O)cc2)n(COCCO)c(=O)[nH]c1=O`: the EC50 in assay [2] was > 277 µM. In the assay with MT4, this molecule showed a cytotoxic concentration (CC50) of 277 µM.
Consider `Cc1c(Sc2ccc(C#N)cc2)n(COCCO)c(=O)[nH]c1=O`, for which, in assay [2], the concentration for a half-maximal effect (EC50) was > 250 µM. Further, the 50% cytotoxic concentration (CC50) in the assay on MT4 was > 250 µM.
`Cc1c(Sc2cccc(C#N)c2)n(COCCO)c(=O)[nH]c1=O`: a half-maximal effect in assay [2] (EC50) was put at 10 µM. Also, half-maximal cytotoxicity in the assay on MT4 (CC50) was put at 234 µM.
In assay [2], `Cc1c(Sc2cccc(Br)c2)n(COCCO)c(=O)[nH]c1=O` had an EC50 of 5.7 µM. The CC50 in the assay on MT4 came out at 141 µM.
For `CC(C)c1c(Sc2ccccc2)n(COCCO)c(=O)[nH]c1=O`, the response in assay [2] was half-maximal at 0.063 µM (EC50). Besides, the CC50 in the assay on MT4 was 231 µM.
In assay [2], `CCCc1c(Sc2ccccc2)n(COCCO)c(=O)[nH]c1=O` came in with an EC50 of 3.4 µM. This molecule also showed a 50% cytotoxic concentration (CC50) with MT4 of 244 µM.
For the molecule `COC(=O)c1c(Sc2ccccc2)n(COCCO)c(=O)[nH]c1=O`, the EC50 in assay [2] was > 6.6 µM. Besides, the midpoint of cytotoxicity in the assay on MT4, the CC50, lay at 6.6 µM.
`Cc1ccc(Sc2c(C)c(=O)[nH]c(=O)n2COCCO)cc1` came in with an EC50 in assay [2] of 220 µM. The cytotoxic concentration (CC50) in the assay with MT4 is > 250 µM.
Turning to `Cc1cc(C)cc(Sc2c(C)c(=O)[nH]c(=O)n2COCCO)c1`, the CC50 in the assay with MT4 was 243 µM.
As to `COC(=O)c1cccc(Sc2c(C)c(=O)[nH]c(=O)n2COCCO)c1`, a half-maximal response in assay [2] (EC50) required 7.9 µM. In the assay on MT4, the midpoint of cytotoxicity, the CC50, lay at 221 µM.
The like results for `Cc1c(Sc2cccc(CO)c2)n(COCCO)c(=O)[nH]c1=O` were, in that order, > 292 µM and 292 µM.
In turn, `Cc1cn([C@H]2C[C@H](N=[N+]=[N-])[C@@H](CO)O2)c(=O)[nH]c1=O` [ZIDOVUDINE] returned a concentration for a half-maximal effect (EC50) in assay [2] of 0.006 µM. The midpoint of cytotoxicity with MT4, the CC50, lay at 7.8 µM.
In turn, `CC(=O)c1cccc(Sc2c(C)c(=O)[nH]c(=O)n2COCCO)c1` had a concentration giving a half-maximal response (EC50) in assay [2] of 7.3 µM. Moreover, it took 228 µM to reach half-maximal cytotoxicity in the assay with MT4 (CC50).
In the same order, the values of `Cc1c(Sc2cccc(C(N)=O)c2)n(COCCO)c(=O)[nH]c1=O` are > 306 µM and 306 µM.
Take `Cc1c(Sc2ccccc2Cl)n(COCCO)c(=O)[nH]c1=O`: the concentration for a half-maximal effect (EC50) in assay [2] was > 130 µM. For the same molecule, in the assay with MT4, the CC50 turned out to be 130 µM.
As for `Cc1c(Sc2cccc(C(=O)O)c2)n(COCCO)c(=O)[nH]c1=O`, the EC50 in assay [2] was > 352 µM. The molecule further had a CC50 in the assay with MT4 of 352 µM.
In the same order, the values of `Cc1c(Sc2ccccc2)n(COCCO)c(=S)[nH]c1=O` are 0.98 µM and 123 µM.
In the same order, the values of `Cc1c(Sc2ccc([N+](=O)[O-])cc2)n(COCCO)c(=O)[nH]c1=O` are > 190 µM and 190 µM.
The like results for `CCc1c(Sc2cc(Cl)cc(Cl)c2)n(COCCO)c(=O)[nH]c1=O` were, in that order, 0.014 µM and 51 µM.
As to `Cc1c(Sc2ccc(F)cc2)n(COCCO)c(=O)[nH]c1=O`, the EC50 in assay [2] is > 250 µM. The CC50 in the assay with MT4 is > 250 µM.
Turning to `Cc1c(Sc2ccccc2[N+](=O)[O-])n(COCCO)c(=O)[nH]c1=O`, the EC50 in assay [2] amounted to 140 µM. Also, the CC50 in the assay on MT4 is > 250 µM.
For `Cc1c(Sc2cccc(C(F)(F)F)c2)n(COCCO)c(=O)[nH]c1=O`, the EC50 in assay [2] turned out to be 45 µM. In the assay on MT4, the CC50 was 196 µM.
For the molecule `Cc1c(Sc2cccc(I)c2)n(COCCO)c(=O)[nH]c1=O`, it took 10 µM to reach a half-maximal effect in assay [2] (EC50). The cytotoxic concentration (CC50) in the assay with MT4 is 106 µM.
In the same order, the values of `CCc1cccc(Sc2c(C)c(=O)[nH]c(=O)n2COCCO)c1` are 2.7 µM and 181 µM.
The like results for `CC(=O)c1ccc(Sc2c(C)c(=O)[nH]c(=O)n2COCCO)cc1` were, in that order, > 110 µM and 110 µM.
With `Cc1cc(C)cc(Sc2c(C(C)C)c(=O)[nH]c(=O)n2COCCO)c1`, the midpoint of cytotoxicity in the assay on MT4, the CC50, lay at 128 µM.
`Cc1c(Sc2cccc(O)c2)n(COCCO)c(=O)[nH]c1=O`: the 50% effective concentration (EC50) in assay [2] worked out at 82 µM. Also, in the assay on MT4, the CC50 worked out at 446 µM.
`CCc1c(Sc2ccccc2)n(COCCO)c(=O)[nH]c1=O`: the CC50 in assay [1] is 108 µM; in the assay with MT4 it was 400 µM; in assay [5], 400 µM. Moreover, the half-maximal effective concentration (EC50) in assay [2] is 0.12 µM; in assay [3], 0.19 µM; in assay [4], > 400 µM.
On to `COc1cccc(Sc2c(C)c(=O)[nH]c(=O)n2COCCO)c1`, for which, in assay [2], the EC50 turned out to be 22 µM. The CC50 in the assay with MT4 is > 250 µM.
In assay [2], `Cc1c(Sc2cccc(C(C)(C)C)c2)n(COCCO)c(=O)[nH]c1=O` showed an EC50 of 12 µM. This molecule also showed a half-maximal cytotoxic concentration (CC50) in the assay with MT4 of 75 µM.
The molecule `CCc1c(Sc2cc(C)cc(C)c2)n(COCCO)c(=O)[nH]c1=O` registered a half-maximal cytotoxic concentration (CC50) with MT4 of 149 µM.
In assay [2], `Cc1c(Sc2cccc(F)c2)n(COCCO)c(=O)[nH]c1=O` returned a concentration for a half-maximal effect (EC50) of 3.3 µM. The same molecule returned a 50% cytotoxic concentration (CC50) in the assay on MT4 of 282 µM.
Take `C=CCc1c(Sc2ccccc2)n(COCCO)c(=O)[nH]c1=O`: the 50% effective concentration (EC50) in assay [2] worked out at 2.5 µM. The same molecule had a half-maximal cytotoxic concentration (CC50) in the assay with MT4 of 183 µM.
In assay [2], `Cc1ccccc1Sc1c(C)c(=O)[nH]c(=O)n1COCCO` came in with an EC50 of 71 µM. Moreover, the CC50 in the assay on MT4 was > 250 µM.
In the same order, the values of `Cc1cccc(Sc2c(C)c(=O)[nH]c(=O)n2COCCO)c1` are 2.6 µM and 420 µM.
Take `Cc1c(Sc2ccc(Cl)cc2)n(COCCO)c(=O)[nH]c1=O`: in assay [2], the concentration giving a half-maximal response (EC50) is > 250 µM. Also, the half-maximal cytotoxic concentration (CC50) with MT4 is > 250 µM.
On to `Cc1c(Sc2cccc([N+](=O)[O-])c2)n(COCCO)c(=O)[nH]c1=O`, for which, in assay [2], a half-maximal effect (EC50) was put at 34 µM. The molecule also showed a CC50 in the assay with MT4 of 170 µM.
`COc1ccccc1Sc1c(C)c(=O)[nH]c(=O)n1COCCO` yielded a half-maximal effective concentration (EC50) in assay [2] of 19 µM. Besides, the CC50 in the assay with MT4 was > 250 µM.

Values taken from ChEMBL document CHEMBL1125288, “Structure-activity relationships of 1-[(2-hydroxyethoxy)methyl]-6-(phenylthio)thymine analogues: effect of substitutions at the C-6 phenyl ring and at the C-5 position on anti-HIV-1 activity” (J Med Chem, 1992).
